Assay results reported in ChEMBL document CHEMBL4118021, “Studies of TAK1-centered polypharmacology with novel covalent TAK1 inhibitors” (Bioorg Med Chem, 2017).

Key:
[1] = target: Serine/threonine-protein kinase 32C (Homo sapiens) (UniProt Q86UX6); experiment: Inhibition of YANK3 in human SKCO1 cells at 1 uM after 4 hrs using biotin labeled DVKPDNILLDER probe by mass-spectrometric analysis relative to control; type: cell-based
Procedure, shortened: (§1)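 Live SK-CO-1 cells exposed to compound at 1 μM or DMSO for 4 h (KiNativ). Lysates then labeled with lysine-reactive ATP/ADP-biotin probe, and probe-labeled kinase peptides quantified by mass spectrometry. Percent inhibition of probe-dependent recovery calculated relative to DMSO-treated cells.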

[2] = target: Epidermal growth factor receptor (Homo sapiens) (UniProt P00533); experiment: Inhibition of EGFR in human SKCO1 cells at 1 uM after 4 hrs using biotin labeled IPVAIKELR probe by mass-spectrometric analysis relative to control; type: cell-based
[3] = target: Ribosomal protein S6 kinase alpha-1 (Homo sapiens) (UniProt Q15418); experiment: Inhibition of RSK1 domain1 in human SKCO1 cells at 1 uM after 4 hrs using biotin labeled LTDFGLSKEAIDHEKK probe by mass-spectrometric analysis relative to control; type: cell-based; procedure, shortened: as §1
[4] = target: Aurora kinase A (Homo sapiens) (UniProt O14965); experiment: Inhibition of AurA in human SKCO1 cells at 1 uM after 4 hrs using biotin labeled GKFGNVYLAR probe by mass-spectrometric analysis relative to control; conditions: pooled result: one value given for 3 cell lines, strains, targets or settings
[5] = target: STE20-like serine/threonine-protein kinase SLK (Homo sapiens) (UniProt Q9H2G2); experiment: Inhibition of SLK in human SKCO1 cells at 1 uM after 4 hrs using biotin labeled DLKAGNILFTLDGDIK probe by mass-spectrometric analysis relative to control
[6] = target: Cyclin-dependent kinase 11B (Homo sapiens) (UniProt P21127); experiment: Inhibition of PITSLRE in human SKCO1 cells at 1 uM after 4 hrs using biotin labeled DLKTSNLLLSHAGILK probe by mass-spectrometric analysis relative to control; type: cell-based; procedure, shortened: as §1
[7] = target: T1, Mitogen-activated protein kinase kinase kinase kinase 3 (Homo sapiens) (UniProt Q8IVH8); experiment: Inhibition of KHS2 in human SKCO1 cells at 1 uM after 4 hrs using biotin labeled NVNTGELAAIKVIK probe by mass-spectrometric analysis relative to control; type: cell-based
T1 sequence (whole entry): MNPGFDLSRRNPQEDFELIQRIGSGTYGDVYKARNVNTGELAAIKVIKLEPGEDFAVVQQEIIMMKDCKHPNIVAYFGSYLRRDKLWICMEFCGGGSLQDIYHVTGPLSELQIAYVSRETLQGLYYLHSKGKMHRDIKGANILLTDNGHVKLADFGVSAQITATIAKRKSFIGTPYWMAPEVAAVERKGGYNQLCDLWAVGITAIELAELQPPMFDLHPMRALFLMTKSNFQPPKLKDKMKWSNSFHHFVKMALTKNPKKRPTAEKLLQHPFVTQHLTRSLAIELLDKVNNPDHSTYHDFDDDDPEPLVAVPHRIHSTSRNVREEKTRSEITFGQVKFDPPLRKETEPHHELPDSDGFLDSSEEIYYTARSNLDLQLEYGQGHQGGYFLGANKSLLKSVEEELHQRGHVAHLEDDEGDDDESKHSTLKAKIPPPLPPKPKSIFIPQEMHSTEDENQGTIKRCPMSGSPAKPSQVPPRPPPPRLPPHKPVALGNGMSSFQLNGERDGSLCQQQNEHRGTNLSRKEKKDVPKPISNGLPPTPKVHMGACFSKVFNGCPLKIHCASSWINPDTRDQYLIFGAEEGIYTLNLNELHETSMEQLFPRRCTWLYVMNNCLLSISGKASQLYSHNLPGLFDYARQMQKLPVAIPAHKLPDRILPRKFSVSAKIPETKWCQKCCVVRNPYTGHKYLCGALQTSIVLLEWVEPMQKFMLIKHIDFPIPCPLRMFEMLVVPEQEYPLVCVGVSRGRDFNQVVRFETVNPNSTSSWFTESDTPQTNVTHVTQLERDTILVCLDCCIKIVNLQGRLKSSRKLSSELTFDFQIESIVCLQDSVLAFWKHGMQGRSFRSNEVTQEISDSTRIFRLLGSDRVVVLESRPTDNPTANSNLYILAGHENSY

[8] = target: Mitogen-activated protein kinase kinase kinase kinase 4 (Homo sapiens) (UniProt O95819); experiment: Inhibition of ZC1/HGK in human SKCO1 cells at 1 uM after 4 hrs using biotin labeled DIKGQNVLLTENAEVK probe by mass-spectrometric analysis relative to control; type: cell-based; conditions: pooled result: one value given for 3 cell lines, strains, targets or settings; procedure, shortened: as §1
Chain of Mitogen-activated protein kinase kinase kinase kinase 4 (Homo sapiens) (O95819 2-1239 limits assumed): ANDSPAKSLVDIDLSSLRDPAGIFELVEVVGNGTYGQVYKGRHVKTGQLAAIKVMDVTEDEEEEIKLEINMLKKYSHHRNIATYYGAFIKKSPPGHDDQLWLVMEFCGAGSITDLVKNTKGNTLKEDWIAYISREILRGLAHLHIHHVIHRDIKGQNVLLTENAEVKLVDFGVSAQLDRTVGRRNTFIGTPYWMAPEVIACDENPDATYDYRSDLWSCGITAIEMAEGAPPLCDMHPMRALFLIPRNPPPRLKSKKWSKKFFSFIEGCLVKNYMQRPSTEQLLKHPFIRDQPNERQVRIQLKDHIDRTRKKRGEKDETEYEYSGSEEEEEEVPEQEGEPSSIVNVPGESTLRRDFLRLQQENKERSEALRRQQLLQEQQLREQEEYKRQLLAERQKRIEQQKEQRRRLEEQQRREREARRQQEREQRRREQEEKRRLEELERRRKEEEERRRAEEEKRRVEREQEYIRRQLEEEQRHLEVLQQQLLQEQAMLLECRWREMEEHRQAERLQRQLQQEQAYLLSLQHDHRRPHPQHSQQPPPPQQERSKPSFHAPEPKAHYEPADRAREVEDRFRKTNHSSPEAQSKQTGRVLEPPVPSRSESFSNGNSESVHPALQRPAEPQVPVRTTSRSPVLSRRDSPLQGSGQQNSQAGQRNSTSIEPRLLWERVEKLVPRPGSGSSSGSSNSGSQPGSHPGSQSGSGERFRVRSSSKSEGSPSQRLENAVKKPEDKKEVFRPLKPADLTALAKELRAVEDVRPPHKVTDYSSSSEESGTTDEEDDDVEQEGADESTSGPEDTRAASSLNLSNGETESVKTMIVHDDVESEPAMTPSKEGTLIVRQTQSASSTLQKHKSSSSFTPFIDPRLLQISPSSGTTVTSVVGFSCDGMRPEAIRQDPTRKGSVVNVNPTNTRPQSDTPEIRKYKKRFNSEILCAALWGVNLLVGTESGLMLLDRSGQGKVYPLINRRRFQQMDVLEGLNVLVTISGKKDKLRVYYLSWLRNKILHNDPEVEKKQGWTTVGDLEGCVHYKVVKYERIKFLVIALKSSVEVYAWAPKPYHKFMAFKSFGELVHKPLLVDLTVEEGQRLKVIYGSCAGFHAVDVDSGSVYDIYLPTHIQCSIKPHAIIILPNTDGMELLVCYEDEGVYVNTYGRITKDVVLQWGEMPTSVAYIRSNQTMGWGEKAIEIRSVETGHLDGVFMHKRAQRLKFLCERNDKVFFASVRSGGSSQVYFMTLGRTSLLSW

[9] = target: Mitogen-activated protein kinase kinase kinase 1 (Homo sapiens) (UniProt Q13233); experiment: Inhibition of MAP3K1 in human SKCO1 cells at 1 uM after 4 hrs using biotin labeled DVKGANLLIDSTGQR probe by mass-spectrometric analysis relative to control; type: cell-based
Chain of Mitogen-activated protein kinase kinase kinase 1 (Homo sapiens) (Q13233 whole entry, the tested form may be a part): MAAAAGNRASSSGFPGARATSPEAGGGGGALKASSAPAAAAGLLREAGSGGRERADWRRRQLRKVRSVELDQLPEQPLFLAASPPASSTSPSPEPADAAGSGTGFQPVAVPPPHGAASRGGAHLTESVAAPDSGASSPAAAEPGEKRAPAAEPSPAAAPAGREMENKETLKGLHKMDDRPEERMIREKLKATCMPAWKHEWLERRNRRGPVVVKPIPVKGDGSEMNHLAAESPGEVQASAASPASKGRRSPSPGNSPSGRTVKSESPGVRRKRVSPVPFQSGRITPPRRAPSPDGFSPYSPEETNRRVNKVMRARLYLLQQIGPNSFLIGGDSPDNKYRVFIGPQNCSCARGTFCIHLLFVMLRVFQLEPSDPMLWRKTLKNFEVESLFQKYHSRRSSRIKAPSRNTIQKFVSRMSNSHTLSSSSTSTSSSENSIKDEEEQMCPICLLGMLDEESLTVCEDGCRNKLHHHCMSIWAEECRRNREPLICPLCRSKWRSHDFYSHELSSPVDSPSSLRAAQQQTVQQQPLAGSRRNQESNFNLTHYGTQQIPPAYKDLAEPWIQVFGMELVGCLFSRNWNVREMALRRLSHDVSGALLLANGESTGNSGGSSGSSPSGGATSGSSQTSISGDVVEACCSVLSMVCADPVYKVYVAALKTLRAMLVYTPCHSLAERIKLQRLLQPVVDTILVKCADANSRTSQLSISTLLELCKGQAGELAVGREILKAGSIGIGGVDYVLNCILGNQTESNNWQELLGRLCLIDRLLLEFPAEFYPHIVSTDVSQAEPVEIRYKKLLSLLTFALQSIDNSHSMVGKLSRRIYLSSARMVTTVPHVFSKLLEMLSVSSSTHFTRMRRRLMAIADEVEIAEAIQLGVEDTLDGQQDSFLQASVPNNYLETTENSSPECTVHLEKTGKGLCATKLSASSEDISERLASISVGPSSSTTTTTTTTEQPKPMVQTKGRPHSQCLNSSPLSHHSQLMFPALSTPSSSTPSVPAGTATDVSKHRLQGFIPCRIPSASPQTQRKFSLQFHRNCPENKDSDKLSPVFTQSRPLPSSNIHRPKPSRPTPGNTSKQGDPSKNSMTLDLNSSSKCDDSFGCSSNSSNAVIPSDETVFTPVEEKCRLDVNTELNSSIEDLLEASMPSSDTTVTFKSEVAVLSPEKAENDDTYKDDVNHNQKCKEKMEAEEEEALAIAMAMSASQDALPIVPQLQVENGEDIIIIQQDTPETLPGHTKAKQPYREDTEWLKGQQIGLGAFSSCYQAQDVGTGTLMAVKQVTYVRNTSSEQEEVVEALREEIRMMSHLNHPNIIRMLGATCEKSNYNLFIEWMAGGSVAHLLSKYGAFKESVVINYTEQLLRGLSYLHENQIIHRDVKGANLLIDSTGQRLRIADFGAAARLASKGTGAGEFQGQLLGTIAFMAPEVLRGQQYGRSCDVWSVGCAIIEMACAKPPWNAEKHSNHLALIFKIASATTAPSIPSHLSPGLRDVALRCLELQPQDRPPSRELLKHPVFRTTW

[10] = target: eIF-2-alpha kinase GCN2 (Homo sapiens) (UniProt Q9P2K8); experiment: Inhibition of GCN2 domain2 in human SKCO1 cells at 1 uM after 4 hrs using biotin labeled DLKPVNIFLDSDDHVK probe by mass-spectrometric analysis relative to control; type: cell-based
Chain of eIF-2-alpha kinase GCN2 (Homo sapiens) (Q9P2K8 whole entry, the tested form may be a part): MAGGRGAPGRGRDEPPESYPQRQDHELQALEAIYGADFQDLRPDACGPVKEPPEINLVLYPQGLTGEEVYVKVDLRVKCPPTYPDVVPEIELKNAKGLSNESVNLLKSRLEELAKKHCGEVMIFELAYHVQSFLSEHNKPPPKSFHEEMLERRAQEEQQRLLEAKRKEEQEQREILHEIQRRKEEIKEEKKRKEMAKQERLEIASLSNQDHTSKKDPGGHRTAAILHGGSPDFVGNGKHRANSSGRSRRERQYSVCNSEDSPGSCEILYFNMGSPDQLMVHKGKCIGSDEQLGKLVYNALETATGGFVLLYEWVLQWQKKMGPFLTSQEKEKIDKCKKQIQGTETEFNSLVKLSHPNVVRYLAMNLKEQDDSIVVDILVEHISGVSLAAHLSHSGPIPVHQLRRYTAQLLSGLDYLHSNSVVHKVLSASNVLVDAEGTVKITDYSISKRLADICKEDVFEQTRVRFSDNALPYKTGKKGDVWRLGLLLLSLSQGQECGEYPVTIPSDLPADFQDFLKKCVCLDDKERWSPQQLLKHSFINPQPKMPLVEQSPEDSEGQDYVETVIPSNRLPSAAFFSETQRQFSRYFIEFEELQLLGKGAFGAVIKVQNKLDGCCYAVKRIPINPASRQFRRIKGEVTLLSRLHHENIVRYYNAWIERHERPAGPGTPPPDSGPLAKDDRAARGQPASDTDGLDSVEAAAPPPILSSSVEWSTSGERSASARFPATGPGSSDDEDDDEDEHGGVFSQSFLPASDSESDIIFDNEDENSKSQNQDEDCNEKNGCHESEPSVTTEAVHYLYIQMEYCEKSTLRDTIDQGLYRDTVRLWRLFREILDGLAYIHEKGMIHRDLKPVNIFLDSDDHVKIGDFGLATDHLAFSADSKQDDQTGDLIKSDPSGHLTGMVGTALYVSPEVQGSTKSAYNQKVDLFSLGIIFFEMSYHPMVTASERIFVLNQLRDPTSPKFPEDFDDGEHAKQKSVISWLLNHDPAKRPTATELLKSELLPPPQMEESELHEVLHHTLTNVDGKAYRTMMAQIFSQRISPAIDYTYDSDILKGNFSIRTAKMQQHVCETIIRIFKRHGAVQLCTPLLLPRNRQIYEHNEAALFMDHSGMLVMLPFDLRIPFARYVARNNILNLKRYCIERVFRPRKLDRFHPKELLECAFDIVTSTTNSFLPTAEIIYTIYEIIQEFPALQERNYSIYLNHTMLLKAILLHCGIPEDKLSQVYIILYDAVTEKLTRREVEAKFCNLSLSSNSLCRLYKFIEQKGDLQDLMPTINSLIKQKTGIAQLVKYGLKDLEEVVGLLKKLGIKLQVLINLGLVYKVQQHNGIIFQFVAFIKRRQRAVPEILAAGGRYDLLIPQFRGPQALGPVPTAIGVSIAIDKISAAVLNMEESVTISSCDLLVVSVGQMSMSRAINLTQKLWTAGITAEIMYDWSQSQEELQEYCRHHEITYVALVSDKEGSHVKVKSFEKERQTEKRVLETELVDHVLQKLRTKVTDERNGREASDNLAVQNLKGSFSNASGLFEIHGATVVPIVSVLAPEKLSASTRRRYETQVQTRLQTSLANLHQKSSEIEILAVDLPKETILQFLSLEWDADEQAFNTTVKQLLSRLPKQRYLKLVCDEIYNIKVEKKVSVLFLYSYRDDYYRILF

Chain of Serine/threonine-protein kinase 32C (Homo sapiens) (Q86UX6 whole entry): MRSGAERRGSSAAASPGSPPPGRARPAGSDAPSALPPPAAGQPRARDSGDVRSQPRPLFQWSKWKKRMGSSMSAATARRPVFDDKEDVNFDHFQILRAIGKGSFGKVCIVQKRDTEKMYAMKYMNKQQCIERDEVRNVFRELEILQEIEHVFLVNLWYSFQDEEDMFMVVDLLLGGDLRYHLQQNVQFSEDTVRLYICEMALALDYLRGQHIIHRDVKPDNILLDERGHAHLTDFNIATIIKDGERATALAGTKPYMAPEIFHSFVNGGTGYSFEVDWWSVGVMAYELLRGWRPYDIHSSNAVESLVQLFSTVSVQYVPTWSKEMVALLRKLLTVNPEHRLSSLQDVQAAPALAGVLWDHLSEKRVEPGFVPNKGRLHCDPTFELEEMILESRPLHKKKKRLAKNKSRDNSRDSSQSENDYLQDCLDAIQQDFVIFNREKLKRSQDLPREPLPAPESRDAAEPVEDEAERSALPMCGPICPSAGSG

With `COc1cc(O)c2c(c1)/C=C/C[C@H](O)[C@H](O)C(=O)/C=C\C[C@H](C)OC2=O` the inhibition [1] was -1.6%, the inhibition [2] was 6.2% and the inhibition [3] was 54.5%. It also gave an inhibition [4] of 55.7%, an inhibition [5] of 66% and an inhibition [6] of -1.4%. For the same compound, the inhibition [7] was 3.1%, the inhibition [8] was 15.1% and the inhibition [9] was 51.4%. For the same compound, the inhibition [10] was -6.1%.

With `C=CC(=O)Nc1ccccc1Nc1nc(Nc2ccc(N3CCN(C)CC3)cc2)ncc1Cl` the inhibition [1] was -0.3%, the inhibition [2] was 46.2% and the inhibition [3] was 56.2%. The inhibition [4] was 95.1%, the inhibition [5] was 76.3% and the inhibition [6] was -5.5%. The inhibition [7] was 42.4%, the inhibition [8] was 6.8% and the inhibition [9] was 78.5%. It also gave an inhibition [10] of 14.6%.

In the case of `C=CC(=O)Nc1ccccc1Oc1nc(Nc2cnn(CCOC)c2)ncc1Cl`, the inhibition [1] is reported as 9.3%, the inhibition [2] is reported as 17.1% and the inhibition [3] is reported as 33.5%. For the same compound, the inhibition [4] was 57.9%, the inhibition [5] was 61.2% and the inhibition [6] was -0.8%. The inhibition [7] was -7.5%, the inhibition [8] was 20.9% and the inhibition [9] was 59.7%. For the same compound, the inhibition [10] was 1.2%.
